ChEMBL document CHEMBL1138512, “A class of 2,4-bisanilinopyrimidine Aurora A inhibitors with unusually high selectivity against Aurora B” (J Med Chem, 2009)

Experiments:
Aurora kinase A [1] = target: T1, Aurora kinase A (Homo sapiens, UniProt O14965); assay: Inhibition of N-terminal flag-tagged Aurora A expressed in Escherichia coli BL21-DE3 by ELISA
T1 sequence (O14965 whole entry): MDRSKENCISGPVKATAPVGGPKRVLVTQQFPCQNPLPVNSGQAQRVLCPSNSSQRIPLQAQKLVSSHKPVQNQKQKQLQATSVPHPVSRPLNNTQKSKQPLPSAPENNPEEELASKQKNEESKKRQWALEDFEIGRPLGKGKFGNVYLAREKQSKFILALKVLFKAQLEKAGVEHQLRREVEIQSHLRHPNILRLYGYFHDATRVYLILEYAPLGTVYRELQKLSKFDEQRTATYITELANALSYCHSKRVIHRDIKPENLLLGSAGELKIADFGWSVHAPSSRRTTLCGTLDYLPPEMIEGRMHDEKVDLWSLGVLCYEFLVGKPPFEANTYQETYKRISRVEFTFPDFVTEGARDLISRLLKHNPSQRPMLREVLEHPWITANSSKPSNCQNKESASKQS

Aurora kinase B [2] = target: T2, Aurora kinase B (Homo sapiens, UniProt Q96GD4); assay: Inhibition of Aurora B in human HCT116 cells assessed as complete loss of phospho-histone H3 staining by immunofluorescence assay
T2 sequence (Q96GD4 whole entry): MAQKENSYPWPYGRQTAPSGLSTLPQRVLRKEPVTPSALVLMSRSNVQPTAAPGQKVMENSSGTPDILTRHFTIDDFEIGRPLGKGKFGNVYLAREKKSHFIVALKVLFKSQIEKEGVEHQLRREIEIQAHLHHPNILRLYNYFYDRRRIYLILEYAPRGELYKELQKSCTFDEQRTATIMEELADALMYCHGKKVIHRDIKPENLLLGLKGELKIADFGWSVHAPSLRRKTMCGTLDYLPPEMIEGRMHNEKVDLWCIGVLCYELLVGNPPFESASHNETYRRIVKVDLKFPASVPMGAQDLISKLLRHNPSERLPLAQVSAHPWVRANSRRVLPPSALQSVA

HCT-116 = assay: Antiproliferative activity against human HCT116 cells after 4 days by celltiter assay; format: functional, cell-based; details: HCT-116, 96 h
Aurora kinase B [3] = target: T2, Aurora kinase B; assay: Inhibition of N-terminal flag-tagged Aurora B expressed in Escherichia coli BL21-DE3 by ELISA
Aurora kinase B [4] = target: T2, Aurora kinase B; assay: Inhibition of Aurora B in human HT29 cells assessed as complete loss of phospho-histone H3 staining by immunofluorescence assay; format: cell-based, HT-29
Summary of the method: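 Immunofluorescence for phospho-S10 histone H3 in HCT116 or HT29 cells, scored visually. Value taken as the lowest inhibitor concentration giving complete loss of staining, so it lies above the IC50. Units µM.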

HT-29 = assay: Antiproliferative activity against human HT-29 cells after 4 days by celltiter assay; format: functional, cell-based; details: HT-29, 96 h
Aurora kinase A [5] = target: Aurora kinase A (Homo sapiens, UniProt O14965, T217E); assay: Inhibition of N-terminal flag-tagged Aurora A T217E mutant expressed in Escherichia coli BL21-DE3
Chain of Aurora kinase A (Homo sapiens, UniProt O14965, T217E) (O14965 whole entry I57V/T217E): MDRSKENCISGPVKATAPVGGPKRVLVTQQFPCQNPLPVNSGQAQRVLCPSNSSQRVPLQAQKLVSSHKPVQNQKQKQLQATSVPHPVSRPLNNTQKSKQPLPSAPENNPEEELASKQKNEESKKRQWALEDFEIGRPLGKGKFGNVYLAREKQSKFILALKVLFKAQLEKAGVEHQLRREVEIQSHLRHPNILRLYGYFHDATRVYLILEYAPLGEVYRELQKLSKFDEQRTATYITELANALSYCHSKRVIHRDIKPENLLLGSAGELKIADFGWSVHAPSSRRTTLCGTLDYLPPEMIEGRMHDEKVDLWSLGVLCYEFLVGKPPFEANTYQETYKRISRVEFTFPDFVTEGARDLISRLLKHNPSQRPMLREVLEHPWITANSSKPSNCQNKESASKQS

Aurora kinase A [6] = target: T1, Aurora kinase A; assay: Inhibition of Aurora A in human HCT116 cells assessed as complete loss of phospho-Aurora A staining in centrosomes by immunofluorescence assay; format: cell-based, HCT-116
Aurora kinase B [7] = target: Aurora kinase B (Homo sapiens, UniProt Q96GD4, E161T); assay: Inhibition of N-terminal flag-tagged Aurora B E161T mutant expressed in Escherichia coli BL21-DE3
Chain of Aurora kinase B (Homo sapiens, UniProt Q96GD4, E161T) (Q96GD4 whole entry E161T): as the sequence (Q96GD4 whole entry) above, with E161T counted along it

[8] = target: Cyclin-dependent kinase 2 (Homo sapiens, UniProt P24941); assay: Inhibition of CDK2/cyclin A

| SMILES | IC50 (Aurora kinase A [1]) [nM] | other results |
| --- | --- | --- |
| O=C(Nc1ccccc1O)c1ccc(Nc2nc(Nc3ccc(O)cc3)ncc2F)cc1 | 28 | – |
| O=C(Nc1ccc(O)cc1)c1ccc(Nc2nc(Nc3ccc(O)cc3)ncc2F)cc1 | 13 | – |
| COc1ccccc1Nc1nc(Nc2ccc(O)cc2)ncc1F | 20 | – |
| O=C(Nc1ccccc1F)c1ccc(Nc2nc(Nc3ccc(O)cc3)ncc2F)cc1 | 9 | – |
| O=C(Nc1ccccc1)c1ccc(Nc2nc(Nc3ccc(O)cc3)ncc2F)cc1 | 19 | – |
| Oc1ccc(Nc2ncc(F)c(Nc3ccc(O)cc3)n2)cc1 | 30 | – |
| O=C(Nc1ccc(Nc2nc(Nc3ccc(O)cc3)ncc2F)cc1)c1ccccc1 | 18 | – |
| COc1ccccc1NC(=O)c1ccc(Nc2nc(Nc3ccc(O)cc3)ncc2F)cc1 | 78 | – |
| Cc1nc(Nc2ccc(O)cc2)nc(Nc2ccc(O)cc2)c1C | > 17000 | – |
| O=C(Nc1ccc(Nc2nc(Nc3ccc(O)cc3)ncc2F)cc1)c1ccccc1F | 14 | – |
| Cc1cnc(Nc2ccc(O)cc2)nc1Nc1ccc(O)cc1 | 34 | – |
| CC(C)NC(=O)c1ccc(Nc2nc(Nc3ccc(O)cc3)ncc2F)cc1 | 51 | – |
| O=C(NC1CC1)c1ccc(Nc2nc(Nc3ccc(O)cc3)ncc2F)cc1 | 54 | IC50 (Aurora kinase B [2]): > 25 µM; IC50 (HCT-116): 2000 nM; IC50 (Aurora kinase B [3]): 3.8 µM; IC50 (Aurora kinase B [4]): > 30 µM; IC50 (HT-29): 27 µM |
| Oc1ccc(Nc2ccnc(Nc3ccc(O)cc3)n2)cc1 | 490 | – |
| Cc1ccccc1NC(=O)c1ccc(Nc2nc(Nc3ccc(O)cc3)ncc2F)cc1 | 20 | – |
| COc1cccc(NC(=O)c2ccc(Nc3nc(Nc4ccc(O)cc4)ncc3F)cc2)c1 | 36 | – |
| Cc1cccc(Nc2ncc(F)c(Nc3cccc(C)c3)n2)c1 | 680 | – |
| NC(=O)c1ccc(Nc2nc(Nc3ccc(O)cc3)ncc2F)cc1 | 160 | – |
| CCN1CCN(C(=O)Cc2ccc(Nc3ncc(F)c(Nc4ccc(C(=O)Nc5ccccc5Cl)cc4)n3)cc2)CC1 | 3.4 | IC50 (Aurora kinase A [5]): 2000 nM; IC50 (Aurora kinase B [2]): > 50 µM; IC50 (Aurora kinase A [6]): 2500 nM; IC50 (Aurora kinase B [7]): 55 nM; IC50 [8]: > 16 µM; IC50 (HCT-116): 190 nM; IC50 (Aurora kinase B [3]): 3.4 µM; IC50 (Aurora kinase B [4]): > 27 µM; IC50 (HT-29): 2.9 µM |
| COc1ccc(Nc2ncc(F)c(Nc3ccc(OC)cc3)n2)cc1 | 130 | – |
| O=C(Nc1ccc(F)cc1)c1ccc(Nc2nc(Nc3ccc(O)cc3)ncc2F)cc1 | 25 | – |
| O=C(Nc1ccc(Nc2nc(Nc3ccc(O)cc3)ncc2F)cc1)c1ccccc1Cl | – | IC50 (Aurora kinase B [2]): > 12 µM; IC50 (HCT-116): 850 nM; IC50 (Aurora kinase B [3]): 1.4 µM; IC50 (Aurora kinase B [4]): > 30 µM; IC50 (HT-29): 7.2 µM |
| Cc1ccc(NC(=O)c2ccc(Nc3nc(Nc4ccc(O)cc4)ncc3F)cc2)cc1 | 180 | – |
